Results published in ChEMBL document CHEMBL1154939, “Novel multiple opioid ligands based on 4-aminobenzazepinone (Aba), azepinoindole (Aia) and tetrahydroisoquinoline (Tic) scaffolds” (Bioorg Med Chem Lett, 2010).
Activity calls are given as the source filed them. No cut-off for these calls is given here. Numbered stars: 1 amine (or outer) side, 2 acyl side, 3 side chain; on linkers, the order of the positions; unused ones are H or OH. Bridge positions count the residues as written; N and C are the ends. Square brackets hold non-standard residues; d marks the D form. Peptide text beside a SMILES is read from it. I, II: the chains in the order shown. Dmt = Cc1cc(O)cc(C)c1C[C@H](N)C(=O)O; Ethylenediamine = C(CN[*:2])N[*:1]; Tic = O=C(O)[C@@H]1Cc2ccccc2CN1

Key:
Mu-type opioid receptor [1] = biological target: Mu-type opioid receptor (Cavia porcellus, UniProt P97266); assay: Antagonist activity at mu opioid receptor in guinea pig ileum; type: functional, tissue-based
Mu-type opioid receptor [2] = biological target: Mu-type opioid receptor (Rattus norvegicus, UniProt P33535); assay: Displacement of [3H]DAMGO from mu opioid receptor in rat brain membranes; type: cell membranes
Summary of the method: (§1)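 Equilibrium competition binding on P2 membrane preparation of rat brain; mu sites labelled with [3H]DAMGO, delta sites with [3H]deltorphin II. Five to eight graded peptide doses, duplicate wells; Ki via Cheng-Prusoff. Mean ± SEM from three to six independent assays using different synaptosomal preparations.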

[3] = biological target: Delta-type opioid receptor (Mus musculus, UniProt P32300); assay: Antagonist activity at delta opioid receptor in mouse vas deferens; type: functional, tissue-based
[4] = biological target: Delta-type opioid receptor (Rattus norvegicus, UniProt P33533); assay: Displacement of [3H]deltorphin 2 from delta opioid receptor in rat brain membranes; type: cell membranes; summary of the method: as §1
[5] = biological target: Mu-type opioid receptor (Homo sapiens) (UniProt P35372); assay: Antagonist activity at mu opioid receptor in human SK-N-SH cells assessed as inhibition of loperamide-stimulated [35S]-GTPgammaS binding after 60 mins by liquid scintillation counting; type: functional, cell-based
Summary of the method: (§2)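 [35S]GTPγS binding in cell membranes: delta antagonism measured against deltorphin C-stimulated binding in NG108-15 membranes, mu antagonism against loperamide-stimulated binding in SK-N-SH membranes; antagonism expressed as pA2 from rightward shift of agonist dose-response curves.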

Rattus norvegicus [6] = organism: Rattus norvegicus; assay: Selectivity ratio of Ki for rat delta opioid receptor to Ki for rat mu opioid receptor
[7] = biological target: Delta-type opioid receptor (Rattus norvegicus) (UniProt P33533); assay: Antagonist activity at delta opioid receptor in rat NG108-15 cells assessed as inhibition of deltorphin C-stimulated [35S]-GTPgammaS binding after 60 mins by scintillation counting; type: functional, cell-based; summary of the method: as §2
Rattus norvegicus [8] = organism: Rattus norvegicus; assay: Selectivity ratio of Ki for rat mu opioid receptor to Ki for rat delta opioid receptor

Chain of Mu-type opioid receptor (Rattus norvegicus, UniProt P33535) (P33535 whole entry): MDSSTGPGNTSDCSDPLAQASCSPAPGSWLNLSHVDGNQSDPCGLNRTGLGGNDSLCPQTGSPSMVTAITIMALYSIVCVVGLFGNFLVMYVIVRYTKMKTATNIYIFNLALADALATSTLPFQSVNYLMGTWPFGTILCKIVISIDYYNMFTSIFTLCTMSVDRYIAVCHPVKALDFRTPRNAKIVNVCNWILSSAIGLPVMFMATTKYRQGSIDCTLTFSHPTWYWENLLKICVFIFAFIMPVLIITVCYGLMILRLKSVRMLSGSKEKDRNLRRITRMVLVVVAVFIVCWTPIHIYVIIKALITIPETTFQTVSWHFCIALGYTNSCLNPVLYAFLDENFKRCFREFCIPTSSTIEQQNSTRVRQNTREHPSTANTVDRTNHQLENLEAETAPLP
Chain of Delta-type opioid receptor (Mus musculus, UniProt P32300) (P32300 whole entry): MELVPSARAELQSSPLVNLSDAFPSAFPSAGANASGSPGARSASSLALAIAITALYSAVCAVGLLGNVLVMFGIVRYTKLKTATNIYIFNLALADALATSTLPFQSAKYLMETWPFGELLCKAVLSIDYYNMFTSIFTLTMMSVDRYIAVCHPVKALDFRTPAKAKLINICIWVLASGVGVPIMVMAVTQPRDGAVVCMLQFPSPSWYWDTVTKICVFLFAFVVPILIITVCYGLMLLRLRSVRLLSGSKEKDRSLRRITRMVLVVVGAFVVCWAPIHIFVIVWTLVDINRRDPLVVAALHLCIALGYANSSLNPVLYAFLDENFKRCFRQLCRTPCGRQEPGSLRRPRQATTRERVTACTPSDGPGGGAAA
Chain of Mu-type opioid receptor (Cavia porcellus, UniProt P97266) (P97266 whole entry): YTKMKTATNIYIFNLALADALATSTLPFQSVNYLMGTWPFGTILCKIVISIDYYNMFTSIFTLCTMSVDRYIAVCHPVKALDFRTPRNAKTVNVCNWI
Chain of Mu-type opioid receptor (Homo sapiens) (P35372 whole entry): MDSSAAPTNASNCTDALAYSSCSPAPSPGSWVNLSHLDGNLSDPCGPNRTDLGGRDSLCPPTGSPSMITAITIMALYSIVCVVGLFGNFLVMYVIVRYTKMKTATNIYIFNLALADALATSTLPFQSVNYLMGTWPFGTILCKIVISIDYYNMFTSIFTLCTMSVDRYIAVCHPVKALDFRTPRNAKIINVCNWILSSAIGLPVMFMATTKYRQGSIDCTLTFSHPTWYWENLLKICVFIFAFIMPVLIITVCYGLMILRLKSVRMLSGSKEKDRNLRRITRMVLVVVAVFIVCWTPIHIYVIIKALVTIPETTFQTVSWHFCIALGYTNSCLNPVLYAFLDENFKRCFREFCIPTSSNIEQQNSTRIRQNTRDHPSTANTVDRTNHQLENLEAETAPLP
Chain of Delta-type opioid receptor (Rattus norvegicus) (P33533 whole entry): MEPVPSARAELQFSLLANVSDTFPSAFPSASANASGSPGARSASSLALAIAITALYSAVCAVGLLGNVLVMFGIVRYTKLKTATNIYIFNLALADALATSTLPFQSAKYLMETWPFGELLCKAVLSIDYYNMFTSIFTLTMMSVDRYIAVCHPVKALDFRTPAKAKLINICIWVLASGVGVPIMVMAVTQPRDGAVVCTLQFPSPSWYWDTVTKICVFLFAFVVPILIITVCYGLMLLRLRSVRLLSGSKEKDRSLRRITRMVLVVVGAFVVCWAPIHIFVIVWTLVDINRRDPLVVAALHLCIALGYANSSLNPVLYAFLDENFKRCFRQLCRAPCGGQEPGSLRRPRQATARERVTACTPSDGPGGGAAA
Chain of Delta-type opioid receptor (Rattus norvegicus, UniProt P33533) (P33533 whole entry): as above

Cc1cc(O)cc(C)c1C[C@H](N)C(=O)N1Cc2ccccc2C[C@H]1C(=O)NCCN(CCNC(=O)[C@@H]1Cc2ccccc2CN1C(=O)[C@@H](N)Cc1c(C)cc(O)cc1C)CCNC(=O)[C@@H]1Cc2ccccc2CN1C(=O)[C@@H](N)Cc1c(C)cc(O)cc1C
IC50 (Mu-type opioid receptor [1]): > 10000 nM
Ki (Mu-type opioid receptor [2]): 7.78 nM
IC50 [3]: > 10000 nM
Ki [4]: 3.75 nM

Cc1cc(O)cc(C)c1C[C@H](N)C(=O)N1Cc2ccccc2C[C@H]1C(=O)NCC/C=C/CCNC(=O)[C@@H]1Cc2ccccc2CN1C(=O)[C@@H](N)Cc1c(C)cc(O)cc1C
Ki (Mu-type opioid receptor [2]): 1.5 nM

Cc1cc(O)cc(C)c1C[C@H](N)C(=O)N[C@H]1Cc2ccccc2CN(CC(=O)NCCNC(=O)CN2Cc3ccccc3C[C@H](NC(=O)[C@@H](N)Cc3c(C)cc(O)cc3C)C2=O)C1=O
IC50 (Mu-type opioid receptor [1]): > 10000 nM
Ki (Mu-type opioid receptor [2]): 16.1 nM
Ki [4]: 154 nM

Cc1cc(O)cc(C)c1C[C@H](N)C(=O)N1Cc2ccccc2C[C@H]1C(=O)O (H-[Dmt]-[Tic]-OH)
Ki (Mu-type opioid receptor [2]): 3.32 nM

Cc1cc(O)cc(C)c1C[C@H](N)C(=O)N1Cc2ccccc2C[C@H]1C(=O)NCCNC(=O)[C@@H]1Cc2ccccc2CN1C(=O)[C@@H](N)Cc1c(C)cc(O)cc1C (I: H-[Dmt]-[Tic] / II: H-[Dmt]-[Tic]; linker I:C-II:C via Ethylenediamine)
IC50 (Mu-type opioid receptor [1]): > 10000 nM
Ki (Mu-type opioid receptor [2]): 10.2 nM
IC50 [3]: > 10000 nM
Ki [4]: 0.96 nM

Cc1cc(O)cc(C)c1C[C@H](N)C(=O)N[C@H]1Cc2ccccc2CN(CC(=O)NCCN(CCNC(=O)CN2Cc3ccccc3C[C@H](NC(=O)[C@@H](N)Cc3c(C)cc(O)cc3C)C2=O)CCNC(=O)CN2Cc3ccccc3C[C@H](NC(=O)[C@@H](N)Cc3c(C)cc(O)cc3C)C2=O)C1=O
IC50 (Mu-type opioid receptor [1]): > 10000 nM
Ki (Mu-type opioid receptor [2]): 8.06 nM
IC50 [3]: > 10000 nM
Ki [4]: 196 nM

Cc1cc(O)cc(C)c1C[C@H](N)C(=O)N[C@@H]1Cc2c([nH]c3ccccc23)CN(CC(=O)NCCNC(=O)CN2Cc3[nH]c4ccccc4c3C[C@@H](NC(=O)[C@@H](N)Cc3c(C)cc(O)cc3C)C2=O)C1=O
pA2 [5]: inactive
Ratio Ki (Rattus norvegicus [6]): 1.5
Ki (Mu-type opioid receptor [2]): 139 nM
pA2 [7]: inactive
Ki [4]: 211 nM

Cc1cc(O)cc(C)c1C[C@@H](C(=O)N[C@H]1Cc2c([nH]c3ccccc23)CN(CC(=O)NCCNC(=O)CN2Cc3[nH]c4ccccc4c3C[C@H](NC(=O)[C@H](Cc3c(C)cc(O)cc3C)N(C)C)C2=O)C1=O)N(C)C
pA2 [5]: inactive
Ratio Ki (Rattus norvegicus [8]): 3.4
Ki (Mu-type opioid receptor [2]): 344 nM
pA2 [7]: inactive
Ki [4]: 101 nM

Cc1cc(O)cc(C)c1C[C@H](N)C(=O)N[C@@H]1Cc2c([nH]c3ccccc23)CN(CC(=O)NCc2ccc(CNC(=O)CN3Cc4[nH]c5ccccc5c4C[C@@H](NC(=O)[C@@H](N)Cc4c(C)cc(O)cc4C)C3=O)cc2)C1=O
pA2 [5]: inactive
Ratio Ki (Rattus norvegicus [6]): 2
Ki (Mu-type opioid receptor [2]): 177 nM
pA2 [7]: inactive
Ki [4]: 361 nM
